Assays:
[1] = Selectivity index, ratio of CTD50 for MDCK cells to ED50 for influenza virus A/California/07/09 (H1N1) pdm09; type: toxicity, cell-based; details: dog, read-out: Selectivity Index
Influenza A virus = test: Antiviral activity against Influenza virus A/California/07/09 (H1N1) pdm09 infected in MDCK cells after 48 hrs followed by incubated in chicken erythrocytes for 1 hr by hemagglutinination based end-point dilution method; type: functional, Influenza A virus (A/California/07/2009(H1N1)); details: read-out: ED50 (the source's name)
Procedure, shortened: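 MDCK cells were pretreated for 1 h at 37 °C with serial twofold compound dilutions in MEM containing 2 mM arginine, 2 mM glutamine and trypsin. They were then infected and cultured at 36 °C for 48 h. Supernatant was mixed with 1% chicken erythrocytes for 1 h at room temperature. Titer was read as the end-point dilution giving hemagglutination in 50% of wells. ED50 is the concentration halving virus production versus untreated control.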

[2] = Cytotoxicity against MDCK cells after 48 hrs by MTT assay; type: cell-based, Canis lupus familiaris; details: dog, read-out: CTD50
Procedure, shortened: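 MDCK monolayers were grown in MEM with 5% fetal calf serum and washed with serum-free MEM. They were exposed to serial twofold dilutions from 5 mg/ml DMSO stocks for 48 h at 37 °C. CTD50 was derived from this.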

RAW264.7 [3] = test: Antiinflammatory activity in mouse RAW264.7 cells assessed as inhibition of LPS-induced iNOS protein synthesis; type: functional, cell-based
RAW264.7 [4] = test: Antiinflammatory activity in mouse RAW264.7 cells assessed as inhibition of LPS-induced TNFalpha level; type: functional, cell-based
[5] = Selectivity index, ratio of cytotoxicity against human CEM cells to Antiviral activity against HIV1 RF; type: toxicity, cell-based, CCRF-CEM; details: read-out: Selectivity Index

With `CC(=O)c1c(O)c(C)c(O)c2c1OC1=CC(=O)/C(=C(/C)NCCC(=O)O)C(=O)[C@]12C` the selectivity ratio [1] was 1, the EC50 (Influenza A virus; Influenza A virus, pdm09, MDCK) was 400 µM and the CC50 at 48 h [2] was 400 µM.

`CC(=O)c1c(O)c(C)c(O)c2c1OC1=CC(=O)/C(=C(/C)Nc3ccc(Br)cc3)C(=O)[C@]12C` showed a selectivity ratio [1] of 5.1, an EC50 (Influenza A virus; Influenza A virus, pdm09, MDCK) of 30.4 µM and a CC50 at 48 h [2] of 154 µM.

In the case of `CC(=O)c1c(O)c(C)c(O)c2c1OC1=CC(=O)/C(=C(/C)NCC(=O)O)C(=O)[C@]12C`, the selectivity ratio [1] is reported as 18.4, the EC50 (Influenza A virus) is reported as 10.7 µM and the CC50 at 48 h [2] is reported as 197 µM.

`CC(=O)c1c(O)c(C)c(O)c2c1OC1=CC(=O)/C(=C(/C)NCC(=O)O)C(=O)[C@@]12C` gave a selectivity ratio [1] of 6, an EC50 (Influenza A virus) of 11.2 µM and a CC50 at 48 h [2] of 67.3 µM.

In the case of `CC(=O)c1c(O)c(C)c(O)c2c1OC1=CC(=O)/C(=C(/C)Nc3ccc(F)cc3)C(=O)[C@@]12C`, the selectivity ratio [1] is reported as 8.8, the EC50 (Influenza A virus; Influenza A virus, pdm09, MDCK) is reported as 23.6 µM and the CC50 at 48 h [2] is reported as 208 µM.

Work on `CC[N+](C)(CC)CCN/C(C)=C1\C(=O)C=C2Oc3c(C(C)=O)c(O)c(C)c(O)c3[C@@]2(C)C1=O` yielded a selectivity ratio [1] of 21.9, an EC50 (Influenza A virus; Influenza A virus, pdm09, MDCK) of 5.5 µM and a CC50 at 48 h [2] of 121 µM.

With `CC(=O)c1c(O)c(C)c(O)c2c1OC1=Cc3c(c(C)nn3-c3ccccc3)[C@@H](O)[C@]12C` the selectivity ratio [1] was 6.8, the EC50 (Influenza A virus; Influenza A virus, pdm09, MDCK) was 10.5 µM and the CC50 at 48 h [2] was 71.8 µM.

For `CC(=O)C1=C(O)C=C2O[C@]34O[C@@]3(C(C)=O)C(=O)C(C)=C(O)[C@]4(O)[C@@]2(C)C1=O`, the selectivity ratio [1] was 37.3, the EC50 (Influenza A virus; Influenza A virus, pdm09, MDCK) was 5.1 µM and the CC50 at 48 h [2] was 190 µM.

`CC(=O)C1=C(O)C=C2O[C@]34O[C@@]3(C(C)=O)C(=O)C(C)=C(O)[C@]4(O)[C@]2(C)C1=O` showed a selectivity ratio [1] of 8, an EC50 (Influenza A virus; Influenza A virus, pdm09, MDCK) of 27.7 µM and a CC50 at 48 h [2] of 221 µM.

Compound `CC[N+](C)(CC)CCN/C(C)=C1\C(=O)C=C2Oc3c(C(C)=O)c(O)c(C)c(O)c3[C@]2(C)C1=O` has a selectivity ratio [1] of 2.7, an EC50 (Influenza A virus; Influenza A virus, pdm09, MDCK) of 12.5 µM and a CC50 at 48 h [2] of 34.2 µM.

`CC(=O)C1=C(O)C=C2Oc3c(C(C)=O)c(O)c(C)c(O)c3[C@]2(C)C1=O` [(-)-USNIC ACID] gave a selectivity ratio [1] of 14.4, an EC50 (Influenza A virus; Influenza A virus, pdm09, MDCK) of 14.5 µM and a CC50 at 48 h [2] of 209 µM.

Compound `CC(=O)c1c(O)c(C)c(O)c2c1OC1=CC(=O)/C(=C(/C)NCCC(=O)O)C(=O)[C@@]12C` has a selectivity ratio [1] of 23.5, an EC50 (Influenza A virus; Influenza A virus, pdm09, MDCK) of 6.9 µM and a CC50 at 48 h [2] of 162 µM.

`CC(=O)c1c(O)c(C)c(O)c2c1OC1=Cc3c(c(C)nn3-c3ccccc3)[C@@H](O)[C@@]12C` showed a selectivity ratio [1] of 13.2, an EC50 (Influenza A virus; Influenza A virus, pdm09, MDCK) of 6 µM and a CC50 at 48 h [2] of 78.9 µM.

`CC(=O)c1c(O)c(C)c(O)c2c1OC1=CC(=O)/C(=C(/C)Nc3cccc(F)c3)C(=O)[C@@]12C` showed a selectivity ratio [1] of 4.8, an EC50 (Influenza A virus; Influenza A virus, pdm09, MDCK) of 12.7 µM and a CC50 at 48 h [2] of 61.3 µM.

Compound `CC(=O)c1c(O)c(C)c(O)c2c1OC1=CC(=O)/C(=C(/C)Nc3ccc(F)cc3)C(=O)[C@]12C` has a selectivity ratio [1] of 3.9, an EC50 (Influenza A virus; Influenza A virus, pdm09, MDCK) of 90.4 µM and a CC50 at 48 h [2] of 350 µM.

For `CC(=O)c1c(O)c(C)c(O)c2c1OC1=CC(=O)/C(=C(/C)Nc3ccc(Cl)cc3)C(=O)[C@@]12C`, the selectivity ratio [1] was 6.9, the EC50 (Influenza A virus; Influenza A virus, pdm09, MDCK) was 25.1 µM and the CC50 at 48 h [2] was 172 µM.

`CC(=O)c1c(O)c(C)c(O)c2c1OC1=Cc3c(c(C)nn3-c3ccccc3)C(=O)[C@@]12C` showed a selectivity ratio [1] of 12.4, an EC50 (Influenza A virus; Influenza A virus, pdm09, MDCK) of 62.2 µM and a CC50 at 48 h [2] of 769 µM.

For `NC(=O)c1ncn([C@@H]2O[C@H](CO)[C@@H](O)[C@H]2O)n1` [RIBAVIRIN], the selectivity ratio [1] was over 81, the EC50 (Influenza A virus; Influenza A virus, pdm09, MDCK) was 24.6 µM and the CC50 at 48 h [2] was over 2000 µM.

`CC(=O)c1c(O)c(C)c(O)c2c1OC1=CC(=O)/C(=C(/C)Nc3cccc(Br)c3)C(=O)[C@@]12C` gave a selectivity ratio [1] of 3.2, an EC50 (Influenza A virus; Influenza A virus, pdm09, MDCK) of 10.4 µM and a CC50 at 48 h [2] of 33.6 µM.

In the case of `CC(N)C12CC3CC(CC(C3)C1)C2` (configuration not stated) [RIMANTADINE], the selectivity ratio [1] is reported as 5, the EC50 (Influenza A virus; Influenza A virus, pdm09, MDCK) is reported as 56.9 µM and the CC50 at 48 h [2] is reported as 284 µM.

Work on `CC(=O)c1c(O)c(C)c(O)c2c1OC1=CC(=O)/C(=C(/C)Nc3ccc(Br)cc3)C(=O)[C@@]12C` yielded a selectivity ratio [1] of 9.6, an EC50 (Influenza A virus; Influenza A virus, pdm09, MDCK) of 20.2 µM and a CC50 at 48 h [2] of 193 µM.

With `CC(=O)c1c(O)c(C)c(O)c2c1OC1=Cc3c(c(C)nn3-c3ccccc3)C(=O)[C@]12C` the selectivity ratio [1] was 9, the EC50 (Influenza A virus; Influenza A virus, pdm09, MDCK) was 57.8 µM and the CC50 at 48 h [2] was 522 µM.

In the case of `CC(=O)C1=C(O)C=C2Oc3c(C(C)=O)c(O)c(C)c(O)c3[C@@]2(C)C1=O` [(+)-USNIC ACID], the IC50 (RAW264.7 [3]) is reported as 4.7 µM, the IC50 (RAW264.7 [4]) is reported as 12.8 µM and the selectivity ratio [5] is reported as 3. It also gave a selectivity ratio [1] of 5.9, an EC50 (Influenza A virus) of 51.7 µM and a CC50 at 48 h [2] of 305 µM.

Compound `CC(=O)c1c(O)c(C)c(O)c2c1OC1=CC(=O)/C(=C(/C)Nc3cccc(F)c3)C(=O)[C@]12C` has a selectivity ratio [1] of 8.8, an EC50 (Influenza A virus; Influenza A virus, pdm09, MDCK) of 4 µM and a CC50 at 48 h [2] of 35.3 µM.

Compound `CC(=O)c1c(O)c(C)c(O)c2c1OC1=CC(=O)/C(=C(/C)NCC(F)(F)C(F)F)C(=O)[C@]12C` has a selectivity ratio [1] of 10.2, an EC50 (Influenza A virus; Influenza A virus, pdm09, MDCK) of 38.9 µM and a CC50 at 48 h [2] of 397 µM.

`CC(=O)c1c(O)c(C)c(O)c2c1OC1=CC(=O)/C(=C(/C)Nc3ccc(Cl)cc3)C(=O)[C@]12C` gave a selectivity ratio [1] of 11.7, an EC50 (Influenza A virus; Influenza A virus, pdm09, MDCK) of 13.1 µM and a CC50 at 48 h [2] of 153 µM.

For `CC(=O)c1c(O)c(C)c(O)c2c1OC1=CC(=O)/C(=C(/C)Nc3cccc(Br)c3)C(=O)[C@]12C`, the selectivity ratio [1] was 10, the EC50 (Influenza A virus; Influenza A virus, pdm09, MDCK) was 9.8 µM and the CC50 at 48 h [2] was 97.8 µM.

Work on `CC(=O)c1c(O)c(C)c(O)c2c1OC1=CC(=O)/C(=C(/C)NCC(F)(F)C(F)F)C(=O)[C@@]12C` yielded a selectivity ratio [1] of 19.4, an EC50 (Influenza A virus; Influenza A virus, pdm09, MDCK) of 1.6 µM and a CC50 at 48 h [2] of 31.1 µM.

Source: ChEMBL document CHEMBL2202980, “Anti-viral activity of (-)- and (+)-usnic acids and their derivatives against influenza virus A(H1N1)2009” (Bioorg Med Chem Lett, 2012)
